According to ChEMBL document CHEMBL3407434, “Antivascular and anti-parasite activities of natural and hemisynthetic flavonoids from New Caledonian Gardenia species (Rubiaceae)” (Eur J Med Chem, 2015):

Tests used:
[1] = Cytotoxicity against rat L6 cells assessed as viable cells at 1 uM after 72 hrs by MTT assay relative to control; format: cell-based; details: read-out: Activity
Outline: (§1)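 L6 rat skeletal myoblasts, about 4 × 10^4 cells/well, dosed 24 h after seeding at 10 and 1 µM, in triplicate. After 72 h, MTT was added for 2 h, formazan was dissolved in detergent for 2 h at room temperature in the dark, and absorbance was read at 570 nm. Results are given as percent viable cells.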

[2] = tested on: Trypanosoma brucei gambiense; experiment: Antitrypanosomal activity against Trypanosoma brucei gambiense Feo assessed as parasite growth inhibition at 50 uM after 72 hrs by fluorescence assay relative to control; format: functional; details: read-out: GI
Outline: (§2)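 Bloodstream-form T. b. gambiense Feo at 10^5 parasites/mL, screened at 50 and 10 µM in triplicate. Incubated 72 h at 37 °C under 5% CO2. Values are percent of untreated controls. Pentamidine served as positive control.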

[3] = Cytotoxicity against rat L6 cells assessed as viable cells at 10 uM after 72 hrs by MTT assay relative to control; format: cell-based; details: read-out: Activity; outline: as §1
Leishmania amazonensis = experiment: Leishmanicidal activity against promastigote stage of Leishmania amazonensis MHOM/BR/PH8 after 48 hrs by MTT assay; format: functional, organism-based; details: MHOM/BR/PH8, 48 h
Outline: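 L. amazonensis MHOM/BR/PH8 promastigotes in Schneider's medium with 20% heat-inactivated FCS, at 10^5 per well in log phase. MTT was added for 4 h at 37 °C, formazan dissolved in DMSO and read at 570 nm. Amphotericin B was the reference drug.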

B16 = experiment: Cytotoxicity against mouse B16 cells assessed as cell viability after 48 hrs by MTT assay; format: cell-based; details: B16, 48 h
Outline: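 B16 murine melanoma cells, 5000/well, treated 24 h after plating. Compounds were tested at 0.01 to 100 µM final (DMSO stock 2.5 mg/mL), in triplicate, for 48 h at 37 °C under 5% CO2.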

Plasmodium falciparum [4] = experiment: Antiplasmodial activity against Plasmodium falciparum FcB1/Columbia infected in human red blood cells assessed as parasite growth inhibition at 10 uM after 48 hrs by [3H]-hypoxanthine incorporation assay relative to control; format: functional; details: read-out: GI
Outline: (§3)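 P. falciparum FcB1 (Colombia) grown in human red cells, in triplicate. Screened at 50 and 10 µM in 96-well plates for 48 h at 37 °C under reduced oxygen, then [3H]-hypoxanthine was added and incorporation counted. Counts per minute are given as percent of untreated controls.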

[5] = tested on: Trypanosoma brucei gambiense; experiment: Antitrypanosomal activity against Trypanosoma brucei gambiense Feo assessed as parasite growth inhibition at 10 uM after 72 hrs by fluorescence assay relative to control; format: functional; details: read-out: GI; outline: as §2
[6] = Antivascular activity in human EAhy926 cells assessed as concentration require to adopt rounding shape after 2 hrs by microscopic analysis; format: functional, EA.hy 926
Tubulin = experiment: Inhibition of tubulin (unknown origin) polymerization preincubated for 45 mins followed by GTP addition measured after 2 hrs by fluorescence assay; format: protein-complex assay, Homo sapiens
Tubulin (Homo sapiens) = Tubulin (Homo sapiens) (UniProt P68371+Q9H4B7+P0DPH7+P68366+Q13509+Q71U36+P04350+Q3ZCM7+P07437+P68363+Q9BQE3+Q6PEY2+Q13885+Q9BVA1+Q9BUF5); experiment: Inhibition of tubulin (unknown origin) polymerization at 30 uM preincubated for 45 mins followed by GTP addition measured after 2 hrs by fluorescence assay relative to control; format: protein-complex assay
Plasmodium falciparum [7] = experiment: Antiplasmodial activity against Plasmodium falciparum FcB1/Columbia infected in human red blood cells assessed as parasite growth inhibition after 48 hrs by [3H]-hypoxanthine incorporation assay; format: functional, organism-based
Outline: as §3, with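 “controls. Selected compounds were then re-run at 100 to 0.195 µM, with IC50 taken from sigmoidal inhibition curves.” for “controls.”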

[8] = tested on: Trypanosoma brucei gambiense; experiment: Antitrypanosomal activity against Trypanosoma brucei gambiense Feo assessed as parasite growth inhibition after 72 hrs by fluorescence assay; format: functional, organism-based
Outline: as §2, with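 “CO2. Resazurin (45 µM final) was added for 4 h at 37 °C, followed by 22 h at room temperature, and fluorescence read at ex 535/em 590 nm.” for “CO2.”, “controls. […]” for “controls.”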

Compound | viability at 72 h, 1 µM [1] [%] | inhibition of growth at 50 µM [2] [%] | viability at 72 h, 10 µM [3] [%] | IC50 (Leishmania amazonensis) [µM] | IC50 (B16) [µM] | inhibition of growth at 10 µM (Plasmodium falciparum [4]) [%] | inhibition of growth at 10 µM [5] [%] | Activity [6] [µM] | IC50 (Tubulin) [µM] | inhibition (Tubulin (Homo sapiens)) [%] | IC50 (Plasmodium falciparum [7]) [µM] | IC90 (Plasmodium falciparum [7]) [µM] | IC50 [8] [µM]
O=c1c(O)c(-c2ccc(O)cc2)oc2cc(O)cc(O)c12 [KAEMPFEROL] | 93.8 | 86.5 | 100 | 27.6 | 53.7 | 0 | 55.1 | >100 | – | – | – | – | –
COc1ccc(-c2oc3cc(O)c(OC)c(O)c3c(=O)c2OC)cc1OC | 99.7 | 99.8 | 94.7 | 8.15 | 28.9 | 21.3 | 76.2 | 25 | 19.3 | 75.1 | – | – | –
COc1c(O)c(OC)c2oc(-c3ccc(O)cc3)c(OC)c(=O)c2c1O | 88.4 | 50.7 | 80.4 | 27.3 | > 100 | 0.6 | 14.6 | >100 | – | – | – | – | –
COc1cc(-c2oc3cc(OC)c(OC)c(OC)c3c(=O)c2OC)cc(OC)c1OC | 93.8 | 72.4 | 81.2 | 31.6 | > 100 | 35 | 25.9 | >100 | – | – | 5.8 | 10.8 | –
COc1ccc(-c2oc3cc(OC)cc(O)c3c(=O)c2OC)cc1 | 99.1 | 19.9 | 100 | 33 | > 100 | 3.9 | 4.6 | 100 | – | – | – | – | –
COc1ccc(-c2oc3cc(OC)c(OC)c(O)c3c(=O)c2OC)cc1 | 85.3 | 8 | 96.5 | 14.8 | > 100 | 0 | 18.3 | >100 | – | – | – | – | –
COc1c(O)cc2oc(-c3ccc(O)cc3)c(OC)c(=O)c2c1O [3,6-DIMETHOXY KAEMPFEROL] | 86.2 | 88.8 | 73.5 | 8.07 | 74.1 | 0 | 40.7 | >100 | – | – | – | – | –
COc1cc(O)c2c(=O)c(OC)c(-c3ccc(O)cc3)oc2c1 [KUMATAKENIN] | 81.3 | 26.4 | 38.7 | 22.9 | 57.5 | 7.2 | 25.2 | 50 | – | – | – | – | –
COc1ccc(-c2oc3cc(O)c(OC)c(O)c3c(=O)c2OC)cc1 [SANTIN] | 90.9 | 83.1 | 40.8 | 63.1 | 45.7 | 0 | 33.2 | 12.5 | 5.7 | 100 | – | – | –
COc1cc(-c2oc3cc(O)c(OC)c(O)c3c(=O)c2OC)cc(OC)c1OC | 96.1 | 38.1 | 78.2 | 9.65 | 91.2 | 13.2 | 42.9 | 12.5 | 21.4 | 69.9 | – | – | –
COc1cc(-c2oc3cc(O)c(OC)c(O)c3c(=O)c2OC)cc(O)c1OC | 97.6 | 82.6 | 44.2 | 10.2 | 33.9 | 0 | 37.8 | 1.6 | 17.8 | 99 | – | – | –
COc1ccc(-c2oc3cc(OC)c(OC)c(OC)c3c(=O)c2OC)cc1 | 88.3 | 24.9 | 93.6 | 37.2 | > 100 | 0 | 29.4 | 50 | – | – | – | – | –
COc1cc(-c2oc3cc(OC)c(OC)c(O)c3c(=O)c2OC)cc(OC)c1OC | 99.2 | 40.5 | 53.5 | 21.8 | 11.5 | 21.7 | 17.6 | >100 | – | – | – | – | –
N=C(N)c1ccc(OCCCCCOc2ccc(C(=N)N)cc2)cc1 [PENTAMIDINE] | – | – | – | – | – | – | – | – | – | – | – | – | 0.007
COc1ccc(/C=C\c2cc(OC)c(OC)c(OC)c2)cc1O [COMBRETASTATIN A4] | – | – | – | – | – | – | – | 0.27 | – | – | – | – | –
C[C@@H]1[C@H](O)[C@@H](C)/C=C/C=C/C=C/C=C/C=C/C=C/C=C/[C@H](O[C@@H]2O[C@H](C)[C@@H](O)[C@H](N)[C@@H]2O)C[C@@H]2O[C@](O)(C[C@@H](O)C[C@@H](O)[C@H](O)CC[C@@H](O)C[C@@H](O)CC(=O)O[C@H]1C)C[C@H](O)[C@H]2C(=O)O [AMPHOTERICIN B] | – | – | – | 0.0725 | – | – | – | – | – | – | – | – | –
COc1c(-c2ccc(O)cc2)oc2cc(O)cc(O)c2c1=O [ISOKAEMPFERIDE] | 85 | 93.4 | 61 | 14.3 | 75.8 | 2.9 | 36.6 | >100 | – | – | – | – | –
CC(=O)Oc1ccc(-c2oc3cc(OC(C)=O)cc(O)c3c(=O)c2OC(C)=O)cc1 | 90.2 | 5.6 | 94.8 | 12.3 | 39.8 | 7.6 | 0 | >100 | – | – | – | – | –
